# Screens: PubChem BioAssay, Broad Institute
# Xi reactivation – X-chromosome reactivation activator; activation, % at 7.58 µM; AID 743238; 0.055% of 360,000 active; XiGFP mouse fibroblasts, % GFP-positive cells imaging, 3 d; cells co-treated with 5-aza-dC sensitizer; scaled so ellipticine positive control = 100%;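 active = mean normalized replicate activation at least 10% and every replicate at or above 10%; inconclusive = only one of the two criteria met; inactive = mean below 10% and not all replicates reach 10%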;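 note: 0% = median of on-plate neutral control wells and 100% = ellipticine 6 µM median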
#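 Schedule: 3 d treatment, 15 min room-temperature fixation; system: 68-5-11 XiGFP fibroblast line; buffer or medium: DMEM plus 5-aza-dC sensitizer; control set: ellipticine 6 µM positive control; compound: one concentration, pinned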
# DENV2 CPE – inhibitors of DENV2 cytopathic effect; DENV2-infected cells, cytopathic effect rescue, plate reader; CPE inhibition, % at 9.99 µM; 1.7% of 350,000 active; AID 651640; in the data active = CPE inhibition above about 20%, passing the limit was not always enough; inconclusive = no clear call, values can overlap the other calls; tested in BHK-21 cells;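 note: 0% = median of neutral control wells and 100% = median of positive control wells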
# Cneo AK release – Cryptococcus neoformans lysis via adenylate kinase release. 0.2% of 360,000 active. lysis activity, % at 15 µM. AID 651654. C. neoformans lysis, adenylate kinase release luminescence, 4 h; normalised: neutral wells 0, clomiphene wells 100;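 active = mean lysis activity across replicates of at least 80%, whatever share of replicates individually reach that level; inactive = mean lysis activity below 80%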
#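 Assay system: log-phase C. neoformans yeast / Quantity: yeast cell density of 5 × 10^6 cells/mL / Medium: fresh YPD growth medium / Compound: single dose / Timing: static 4 h at 37 °C with compound, 1 h detection / Measured by: adenylate kinase release luminescence / Read-out: lysis from increased AK signal / Benchmarks: Clomiphene as positive lysis control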
# C2C12 statin – protects C2C12 myotubes from simvastatin toxicity; rescue of ATP level, % at 7.49 µM; AID 602340; ATP luminescence, 48 h; scaled: DMSO 0, geranylgeraniol control 100; 0.78% of 330,000 active;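 active = mean ATP rescue above about 67%, or every replicate alone reaching that limit, limit read from the data, passing the limit was not always enough; inconclusive = no clear call, values can overlap the other calls; inactive = mean under the limit and some replicate under it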;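 note: myotubes were challenged with 10 µM simvastatin during compound exposure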
# * = called active by the depositor; ? = inconclusive; . = no result shown; ! = not confirmed by another sample. Rows were chosen to be rich in hits. Some 2.1% of all compounds tested hit in one or more screens of this group.
SMILES,Xi reactivation,DENV2 CPE,Cneo AK release,C2C12 statin
COC(=O)C[C@@H]1OC[C@H](Cc2ccccc2)N1S(=O)(=O)c1ccc(C)cc1,0,21*,.,.
Nc1ccn([C@@H]2O[C@H](C(=O)N3CCN(c4ccc(Cl)cn4)CC3)[C@@H](O)[C@H]2O)c(=O)n1,.,11,0,0
CCCC#Cc1ccc2c(c1)O[C@@H](CN(C)C(=O)C1CCC1)[C@H](C)CN([C@@H](C)CO)S2(=O)=O,0,0,4,-7
Cc1ccccc1NC(=O)Nc1ccc2c(c1)C(=O)N(C)[C@H]1CC[C@@H](CC(=O)NCC3CC3)O[C@@H]1CO2,0,-2,75,-8
CC(C)NC(=O)Nc1ccc2c(c1)C(=O)N([C@@H](C)CO)C[C@H](C)[C@@H](CN(C)C(=O)CCC(F)(F)F)OCCCC[C@H](C)O2,0,0,96*,.
C[C@H](CO)N1C[C@H](C)[C@@H](CN(C)Cc2ccccc2)Oc2c(NS(C)(=O)=O)cccc2C1=O,-1,39*!,-3,13
CN(Cc1ccccc1)C(=O)c1cccc(NC(=O)Cc2ccc(NC(=O)C3CCCN(C(=O)CCc4ccccc4)C3)cc2)c1 (stereo unspecified),0,64*,-2,-33
Cc1ccc(/C=N/N2CCN(Cc3ccc(Cl)cc3)CC2)o1,.,.,-1,81*
O=C(NCC[C@H]1CC[C@@H](NS(=O)(=O)c2ccc(Oc3ccccc3)cc2)[C@@H](CO)O1)C1CC1,0,-1,32,3
CCCN(CCC)CCCNC(=O)c1cc2c(=O)[nH]c3ccccc3c2n1C,0,29*,.,.
C[C@@H](NC(=O)c1nc[nH]c1C(=O)N(C)Cc1ccccc1)c1ccccc1,0,35*,1,2
CCOC(=O)C1=C(C)Nc2ncnn2C1c1ccccc1F (stereo unspecified),.,.,6,81*
COc1ccc(C)cc1NC(=O)C1CCCN1C(=O)OCc1ccccc1 (stereo unspecified),.,.,-2,132*
Cc1noc(C)c1NC(=O)N(C)C[C@@H]1OCCCC[C@H](C)Oc2ccc(NC(=O)Nc3ccc(F)cc3)cc2C(=O)N([C@@H](C)CO)C[C@@H]1C,0,?,0,.
COc1ccc(C#Cc2ccc3c(c2)O[C@@H](CN(C)C(C)=O)[C@@H](C)CN([C@H](C)CO)S3(=O)=O)cc1,-1,11,102*,9
O=C(CSc1nc2c(cnn2-c2ccc(F)cc2)c(=O)[nH]1)N1CCOCC1,.,.,0,-3
O=C(Nc1ccccc1Cl)NC1(C(=O)N2CCCC2)CCCCC1,.,.,-1,13
COc1ccccc1CCNS(=O)(=O)CCNC(=O)c1ccc2c(c1)OCO2,0,40*,1,11
CCOc1ccc(S(=O)(=O)NCC(=O)N(C)Cc2cccnc2)cc1,.,.,0,109*
C[C@@H]1CCCCO[C@H](CN(C)S(=O)(=O)c2ccc(Cl)cc2)[C@@H](C)CN([C@@H](C)CO)C(=O)c2cc(NC(=O)Nc3ccc(C(F)(F)F)cc3)ccc2O1,0,32*,-12,.
O=C(CC1NCCNC1=O)OCc1ccccc1 (stereo unspecified),.,.,-1,96*
C[C@@H]1CN([C@H](C)CO)S(=O)(=O)c2ccc(-c3ccc(F)cc3)cc2O[C@@H]1CN(C)S(C)(=O)=O,1,-8,1,-11
C[C@@H]1CN([C@H](C)CO)C(=O)c2cccc(NC(=O)Nc3ccccc3)c2O[C@@H]1CN(C)Cc1ccc(C(=O)O)cc1,-1,16,-1,-7
C[C@@H]1CN([C@@H](C)CO)C(=O)c2cc(NS(=O)(=O)c3ccc(Cl)cc3)ccc2O[C@H]1CN(C)S(=O)(=O)c1ccc(F)cc1,0,-1,-1,50
Cc1ccc(S(=O)(=O)Nc2ccc3c(c2)C(=O)N([C@@H](C)CO)C[C@@H](C)[C@@H](CN(C)S(=O)(=O)c2ccc(F)cc2)OCCCC[C@H](C)O3)cc1,-1,-3,1,.
SMILES,Xi reactivation,DENV2 CPE,Cneo AK release,C2C12 statin
O=C(Oc1ccc2c(c1)C(=O)c1ccccc1CO2)c1ccccc1,.,.,-1,107*
COc1cc(OC)cc(C(=O)NCCOc2ccccc2)c1,.,.,0,.
O=C(/C=C/c1ccccc1)NC(=S)NNC(=O)Cc1cccs1,.,.,1,104*
C[C@H](CO)N1C[C@H](C)[C@H](CN(C)Cc2ccc(C(F)(F)F)cc2)Oc2c(NC(=O)Nc3cccc4ccccc34)cccc2C1=O,0,12,4,81*
COc1ccccc1CN1CC[C@H]2[C@H](CO)Nc3ccc(C#Cc4ccccc4)cc3[C@H]21,1,-33,115*,-90
CCNC(=O)C[C@H]1C=C[C@@H](NS(=O)(=O)c2ccc(C)cc2)[C@@H](CO)O1,0,-3,0,-7
C[C@H]1CN([C@@H](C)CO)C(=O)c2ccccc2-c2ccccc2CO[C@H]1CN(C)Cc1ccc(Oc2ccccc2)cc1,0,-13,.,.
C#CCOCCOCCOCCNc1nc(N2CCN(C(=O)CCCCCCCCCCNC(=O)[C@H](CO)n3cc(CCCSC)nn3)CC2)nc(N2CCN(C(=O)CCCCCCCCCCNC(=O)[C@H](CO)n3cc(CCCSC)nn3)CC2)n1,0,121*,-2,16
C[C@@H]1CCCCO[C@H](CN(C)C)[C@H](C)CN([C@H](C)CO)C(=O)c2cc(NC(=O)c3ccccc3)ccc2O1,0,?,11,28
C[C@H](CO)N1C[C@H](C)[C@@H](CN(C)Cc2ccccc2)Oc2ccc(NC(=O)Nc3ccccc3)cc2CC1=O,-1,25*,-1,-18
COc1ccc(S(=O)(=O)N(C)C[C@@H]2Oc3ccc(NC(=O)NC4CCCCC4)cc3CC(=O)N([C@@H](C)CO)C[C@H]2C)cc1,0,-2,-4,12
O=C(O)C[C@@H]1CC[C@@H](NC(=O)CCN2CCCCC2)[C@@H](CO)O1,0,?,.,.
COc1cccc(NC(=O)N(C)C[C@H]2OCc3ccccc3-c3c(n(C)c4ccccc34)C(=O)N([C@@H](C)CO)C[C@@H]2C)c1,1,-1,0,.
COc1ccc(N(CC(=O)NCCSc2ccccc2)S(=O)(=O)c2ccccc2)c(OC)c1,0,88*,-2,-1
C=CCNC(=O)[C@H]1[C@@H]2C(=O)O[C@@H](c3ccccc3)[C@@H](c3ccccc3)N2[C@@H](c2ccc(O)cc2)[C@]12C(=O)Nc1ccc(C#CCCO)cc12,.,-8,.,.
NC(=O)CC(NC(=O)Cc1ccc(Cl)cc1)c1ccc(NC2CC3CCC2C3)c([N+](=O)[O-])c1 (stereo unspecified),0,8,7,-14
Cc1cc(C)nc(N(C#N)Cc2ccccc2Cl)n1,0,-2,-1,69*
C[C@H]1CN([C@@H](C)CO)C(=O)c2cc(NC(=O)Cc3cn(C)c4ccccc34)ccc2O[C@@H]1CN(C)C(=O)Nc1ccccc1,3,-10,1,36
CO[C@H]1CN(C)C(=O)c2cc(NC(C)=O)ccc2OC[C@H](C)N(CCc2ccccc2)C[C@@H]1C,0,5,0,4
